Data reported in ChEMBL document CHEMBL1177865, “Synthesis and anticancer activity of some novel 2-substituted benzimidazole derivatives” (Eur J Med Chem, 2010).
≈ marks a conversion by molar mass, not a printed value.

Key:
Assay type in all cases: functional, cell-based
HCT-116 = assay: Cytotoxicity against human HCT116 cells after 48 hrs by sulforhodamine B assay; conditions: HCT-116, 48 h
Summary of the method: (§1)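 Cells seeded at 10^4 per well and allowed to attach for 24 h, then exposed to compound at 0, 1, 2.5, 5 and 10 μg/ml, triplicate wells per dose, 48 h at 37 °C, 5% CO2. Fixed, stained with sulforhodamine B, excess dye removed with acetic acid, bound dye dissolved in Tris EDTA, absorbance read. IC50 (μg/ml, 50% survival reduction) taken from triplicate dose–response curves.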

HepG2 = assay: Cytotoxicity against human HepG2 cells after 48 hrs by sulforhodamine B assay; conditions: HepG2, 48 h; summary of the method: as §1
MCF7 = assay: Cytotoxicity against human MCF7 cells after 48 hrs by sulforhodamine B assay; conditions: MCF7, 48 h; summary of the method: as §1

Q: How did the IC50 (HCT-116) turn out when Nc1c(-c2nc3cc(C(=O)O)ccc3[nH]2)sc(=S)n1Cc1ccccc1 was run?
A: The IC50 was 4.23 µg/mL (≈ 11.1 µM).

Q: And the IC90 (HCT-116)?
A: The IC90 was 14 µg/mL (≈ 36.7 µM).

Q: And the IC50 (HepG2)?
A: The IC50 was 0.55 µg/mL (≈ 1.44 µM).

Q: What about the IC90 (HepG2) of the same compound?
A: Its IC90 is 7.53 µg/mL (≈ 19.7 µM).

Q: What about the IC50 (MCF7) of the same compound?
A: Its IC50 is 3.51 µg/mL (≈ 9.18 µM).

Q: And the IC90 (MCF7)?
A: Its IC90 is 14.1 µg/mL (≈ 36.8 µM).

Q: Which IC50 (HCT-116) does the source give for N#CC(=C1CCCCC1)c1nc2cc(C(=O)O)ccc2[nH]1 here?
A: The IC50 was 8.25 µg/mL (≈ 29.3 µM).

Q: What about the IC90 (HCT-116) of the same compound?
A: The IC90 was 14.2 µg/mL (≈ 50.4 µM).

Q: And the IC50 (HepG2)?
A: Its IC50 is 1.65 µg/mL (≈ 5.87 µM).

Q: What about the IC90 (HepG2) of the same compound?
A: Its IC90 is 8.61 µg/mL (≈ 30.6 µM).

Q: And the IC50 (MCF7)?
A: The IC50 was 2.15 µg/mL (≈ 7.64 µM).

Q: What about the IC90 (MCF7) of the same compound?
A: Its IC90 is 11.7 µg/mL (≈ 41.6 µM).

Q: For COc1cccc2c1C(=O)c1c(O)c3c(c(O)c1C2=O)C[C@@](O)(C(=O)CO)C[C@@H]3O[C@H]1C[C@H](N)[C@H](O)[C@H](C)O1 [DOXORUBICIN], which IC50 (HCT-116) is on record?
A: Its IC50 is 0.65 µg/mL (≈ 1.2 µM).

Q: What about the IC90 (HCT-116) of the same compound?
A: Its IC90 is 7.32 µg/mL (≈ 13.5 µM).

Q: What about the IC50 (HepG2) of the same compound?
A: Its IC50 is 0.59 µg/mL (≈ 1.09 µM).

Q: What about the IC90 (HepG2) of the same compound?
A: Its IC90 is 6.82 µg/mL (≈ 12.5 µM).

Q: And the IC90 (MCF7)?
A: The IC90 was 8.77 µg/mL (≈ 16.1 µM).

Q: How did the IC50 (HCT-116) turn out when N#C/C(=C\c1ccc(F)cc1)c1nc2cc(Cl)ccc2[nH]1 was run?
A: Its IC50 is 8.4 µg/mL (≈ 28.2 µM).

Q: And the IC90 (HCT-116)?
A: Its IC90 is 14.8 µg/mL (≈ 49.8 µM).

Q: What about the IC50 (HepG2) of the same compound?
A: Its IC50 is 0.55 µg/mL (≈ 1.85 µM).

Q: And the IC90 (HepG2)?
A: Its IC90 is 7.62 µg/mL (≈ 25.6 µM).

Q: What about the IC50 (MCF7) of the same compound?
A: The IC50 was 3.41 µg/mL (≈ 11.5 µM).

Q: What about the IC90 (MCF7) of the same compound?
A: Its IC90 is 13.3 µg/mL (≈ 44.8 µM).

Q: What does the source list for N#C/C(=C1\SCC(=O)N1c1ccccc1)c1nc2cc(Cl)ccc2[nH]1?
A: IC50 (HCT-116): 3.72 µg/mL (≈ 10.1 µM); IC90 (HCT-116): 12 µg/mL (≈ 32.8 µM); IC50 (HepG2): 0.93 µg/mL (≈ 2.54 µM); IC90 (HepG2): 7.89 µg/mL (≈ 21.5 µM); IC50 (MCF7): 2.83 µg/mL (≈ 7.71 µM); IC90 (MCF7): 12.6 µg/mL (≈ 34.4 µM)

Q: With COc1ccccc1C1=CS/C(=C(\C#N)c2nc3cc(C(=O)O)ccc3[nH]2)N1c1ccc(Br)cc1 as the compound, how does the IC50 (HCT-116) read?
A: Its IC50 is 3.75 µg/mL (≈ 6.88 µM).

Q: And the IC90 (HCT-116)?
A: The IC90 was 12.1 µg/mL (≈ 22.1 µM).

Q: And the IC50 (HepG2)?
A: Its IC50 is 3.16 µg/mL (≈ 5.79 µM).

Q: What about the IC90 (HepG2) of the same compound?
A: Its IC90 is 9.31 µg/mL (≈ 17.1 µM).

Q: What about the IC50 (MCF7) of the same compound?
A: Its IC50 is 2.85 µg/mL (≈ 5.23 µM).

Q: And the IC90 (MCF7)?
A: Its IC90 is 13.2 µg/mL (≈ 24.3 µM).

Q: How did the IC50 (HCT-116) turn out when N#C/C(=C1\SCCCN1c1ccccc1)c1nc2cc(C(=O)O)ccc2[nH]1 was run?
A: Its IC50 is 9.39 µg/mL (≈ 24.9 µM).

Q: And the IC90 (HCT-116)?
A: The IC90 was 14.7 µg/mL (≈ 39.1 µM).

Q: What about the IC50 (HepG2) of the same compound?
A: Its IC50 is 1.87 µg/mL (≈ 4.97 µM).

Q: What about the IC90 (HepG2) of the same compound?
A: Its IC90 is 8.8 µg/mL (≈ 23.4 µM).

Q: What about the IC50 (MCF7) of the same compound?
A: Its IC50 is 4.04 µg/mL (≈ 10.7 µM).

Q: And the IC90 (MCF7)?
A: Its IC90 is 15 µg/mL (≈ 39.9 µM).

Q: Which IC50 (HCT-116) does the source give for N#C/C(=C1\SC(=O)CN1C1CCCCC1)c1nc2cc(C(=O)O)ccc2[nH]1 here?
A: The IC50 was 5.52 µg/mL (≈ 14.4 µM).

Q: What about the IC90 (HCT-116) of the same compound?
A: Its IC90 is 14.1 µg/mL (≈ 36.9 µM).

Q: And the IC50 (HepG2)?
A: The IC50 was 1.35 µg/mL (≈ 3.53 µM).

Q: And the IC90 (HepG2)?
A: Its IC90 is 9.15 µg/mL (≈ 23.9 µM).

Q: And the IC50 (MCF7)?
A: Its IC50 is 3.83 µg/mL (≈ 10 µM).

Q: And the IC90 (MCF7)?
A: Its IC90 is 15 µg/mL (≈ 39.3 µM).
